Test results reported in ChEMBL document CHEMBL3779826, “Converting maslinic acid into an effective inhibitor of acylcholinesterases” (Eur J Med Chem, 2015).

Columns and labels:
[1] = biological target: Acetylcholinesterase (Electrophorus electricus) (UniProt O42275); assay: Mixed type inhibition of Electrophorus electricus AChE by Lineweaver-Burk plot analysis
Method in brief: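 Ellman kinetics at 30 °C in pH 8.0 Tris-HCl with DTNB. Enzyme plus inhibitor (3 concentrations and a water blank) was preincubated for 20 min, then ATChI was added at 0.9375, 0.625, 0.325 or 0.1875 mM. A415 was read every minute for 30 min, in triplicate. Mode, Ki and Ki' came from Lineweaver-Burk, Dixon and Cornish-Bowden plots.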

[2] = biological target: Cholinesterase (Equus caballus, UniProt P81908); assay: Inhibition of equine serum BChE using butyrylthiocholine iodide as substrate preincubated for 20mins before the addition of substrate by Ellman's method
[3] = biological target: Acetylcholinesterase (Electrophorus electricus, UniProt O42275); assay: Inhibition of Electrophorus electricus AChE using acetylthiocholine iodide as substrate preincubated for 20mins before the addition of substrate by Ellman's method
Acetylcholinesterase, sequence (O42275 whole entry): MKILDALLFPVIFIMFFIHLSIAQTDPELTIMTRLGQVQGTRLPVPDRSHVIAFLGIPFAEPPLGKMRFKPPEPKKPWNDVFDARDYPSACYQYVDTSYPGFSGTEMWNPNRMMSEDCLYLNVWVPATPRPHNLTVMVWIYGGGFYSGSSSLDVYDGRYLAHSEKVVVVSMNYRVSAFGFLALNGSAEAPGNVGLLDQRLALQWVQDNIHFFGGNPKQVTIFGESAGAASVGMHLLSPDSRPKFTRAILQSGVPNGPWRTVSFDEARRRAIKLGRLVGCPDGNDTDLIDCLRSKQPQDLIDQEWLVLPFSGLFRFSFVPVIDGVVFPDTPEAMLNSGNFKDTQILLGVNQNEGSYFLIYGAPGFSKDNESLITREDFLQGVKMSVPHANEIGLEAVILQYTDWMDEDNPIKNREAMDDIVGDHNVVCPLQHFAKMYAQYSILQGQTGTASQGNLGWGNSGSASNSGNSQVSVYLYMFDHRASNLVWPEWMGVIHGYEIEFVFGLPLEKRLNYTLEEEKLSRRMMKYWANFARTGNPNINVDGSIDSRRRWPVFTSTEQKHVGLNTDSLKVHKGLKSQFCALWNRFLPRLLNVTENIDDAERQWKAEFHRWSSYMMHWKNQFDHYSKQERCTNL

Cholinesterase, sequence (P81908 whole entry): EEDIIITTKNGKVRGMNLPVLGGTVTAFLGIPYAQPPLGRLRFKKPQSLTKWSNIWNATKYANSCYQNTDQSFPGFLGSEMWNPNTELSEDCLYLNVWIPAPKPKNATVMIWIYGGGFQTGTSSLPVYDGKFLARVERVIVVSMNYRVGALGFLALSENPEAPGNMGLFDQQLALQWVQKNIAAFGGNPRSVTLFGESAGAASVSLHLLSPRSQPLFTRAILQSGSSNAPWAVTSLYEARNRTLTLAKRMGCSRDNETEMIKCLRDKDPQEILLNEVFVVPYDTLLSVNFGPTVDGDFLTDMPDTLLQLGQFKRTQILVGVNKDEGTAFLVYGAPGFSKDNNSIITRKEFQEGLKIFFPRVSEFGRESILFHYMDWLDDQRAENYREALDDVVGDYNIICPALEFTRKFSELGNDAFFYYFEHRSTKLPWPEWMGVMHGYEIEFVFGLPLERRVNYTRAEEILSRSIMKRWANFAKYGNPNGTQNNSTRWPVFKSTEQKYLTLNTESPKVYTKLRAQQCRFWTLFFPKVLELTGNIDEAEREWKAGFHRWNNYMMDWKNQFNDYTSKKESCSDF
Acetylcholinesterase (Electrophorus electricus), sequence (O42275 24-633 limits assumed): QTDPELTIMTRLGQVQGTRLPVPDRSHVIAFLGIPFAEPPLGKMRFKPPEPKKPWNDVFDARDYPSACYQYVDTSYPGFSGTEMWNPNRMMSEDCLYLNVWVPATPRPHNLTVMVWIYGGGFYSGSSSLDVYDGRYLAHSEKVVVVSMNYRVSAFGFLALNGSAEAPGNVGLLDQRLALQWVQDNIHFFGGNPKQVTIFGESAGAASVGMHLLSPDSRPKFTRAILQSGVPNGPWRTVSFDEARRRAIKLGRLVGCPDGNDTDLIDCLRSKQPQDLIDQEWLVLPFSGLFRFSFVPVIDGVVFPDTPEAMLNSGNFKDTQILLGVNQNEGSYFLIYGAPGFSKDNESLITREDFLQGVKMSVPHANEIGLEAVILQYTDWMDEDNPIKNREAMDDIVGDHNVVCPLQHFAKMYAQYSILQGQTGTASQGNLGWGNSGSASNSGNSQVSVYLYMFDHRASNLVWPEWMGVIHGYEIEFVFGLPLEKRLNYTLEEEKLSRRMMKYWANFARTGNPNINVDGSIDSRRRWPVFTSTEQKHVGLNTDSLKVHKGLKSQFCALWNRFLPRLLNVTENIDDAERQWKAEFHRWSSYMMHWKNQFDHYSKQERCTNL

Row | SMILES | Ki ([2]; read-out: Ki) [µM] | Ki ([3]; read-out: Ki) [µM] | further results
1 | CCOC(=O)[C@]12CCC(C)(C)C[C@H]1C1=CC[C@@H]3[C@@]4(C)C[C@@H](O)[C@H](O)C(C)(C)[C@@H]4CC[C@@]3(C)[C@]1(C)CC2 | > 14 | 3.49 | Kiuc [1]: 4.67 µM; IC50 [3]: 4.68 µM
2 | CCNC(=O)[C@]12CCC(C)(C)C[C@H]1C1=CC[C@@H]3[C@@]4(C)C[C@@H](OC(C)=O)[C@H](OC(C)=O)C(C)(C)[C@@H]4CC[C@@]3(C)[C@]1(C)CC2 | > 14 | > 14 | 
3 | CC(=O)O[C@@H]1C[C@]2(C)[C@H]3CC=C4[C@@H]5CC(C)(C)CC[C@]5(C(=O)O)CC[C@@]4(C)[C@]3(C)CC[C@H]2C(C)(C)[C@H]1OC(C)=O | > 10 | > 10 | 
4 | CCNC(=O)[C@]12CCC(C)(C)C[C@H]1C1=CC[C@@H]3[C@@]4(C)C[C@@H](O)[C@H](O)C(C)(C)[C@@H]4CC[C@@]3(C)[C@]1(C)CC2 | > 20 | > 20 | 
5 | CC1(C)CC[C@]2(C(=O)NCc3ccccc3)CC[C@]3(C)C(=CC[C@@H]4[C@@]5(C)C[C@H](OC(=O)CCl)[C@H](OC(=O)CCl)C(C)(C)[C@@H]5CC[C@]43C)[C@@H]2C1 |  | 6.25 | IC50 [3]: 15.3 µM
6 | CC1(C)CC[C@]2(C(=O)NCc3ccccc3)CC[C@]3(C)C(=CC[C@@H]4[C@@]5(C)C[C@@H](OC(=O)CCl)[C@H](OC(=O)CCl)C(C)(C)[C@@H]5CC[C@]43C)[C@@H]2C1 |  | 25.1 | IC50 [3]: 20 µM
7 | C=CCOC(=O)[C@]12CCC(C)(C)C[C@H]1C1=CC[C@@H]3[C@@]4(C)C[C@@H](O)[C@H](O)C(C)(C)[C@@H]4CC[C@@]3(C)[C@]1(C)CC2 | > 30 | > 30 | 
8 | C#CCOC(=O)[C@]12CCC(C)(C)C[C@H]1C1=CC[C@@H]3[C@@]4(C)C[C@@H](O)[C@H](O)C(C)(C)[C@@H]4CC[C@@]3(C)[C@]1(C)CC2 | > 10 | > 10 | 
9 | CC1(C)CC[C@]2(C(=O)OCc3ccc(Br)cc3)CC[C@]3(C)C(=CC[C@@H]4[C@@]5(C)C[C@@H](O)[C@H](O)C(C)(C)[C@@H]5CC[C@]43C)[C@@H]2C1 | > 20 | > 20 | 
10 | COC(=O)[C@]12CCC(C)(C)C[C@H]1C1=CC[C@@H]3[C@@]4(C)C[C@@H](O)[C@H](O)C(C)(C)[C@@H]4CC[C@@]3(C)[C@]1(C)CC2 [MASLINIC ACID METHYL ESTER] | > 50 | > 50 | 
11 | C=CCNC(=O)[C@]12CCC(C)(C)C[C@H]1C1=CC[C@@H]3[C@@]4(C)C[C@@H](OC(C)=O)[C@H](OC(C)=O)C(C)(C)[C@@H]4CC[C@@]3(C)[C@]1(C)CC2 | > 20 | > 20 | 
12 | CCCCCCCCCCCCCCCCCCOC(=O)[C@]12CCC(C)(C)C[C@H]1C1=CC[C@@H]3[C@@]4(C)C[C@@H](O)[C@H](O)C(C)(C)[C@@H]4CC[C@@]3(C)[C@]1(C)CC2 |  |  | Ki [2]: ND(Insoluble); Ki [3]: ND(Insoluble)
13 | CC(=O)O[C@H]1C[C@]2(C)[C@H]3CC=C4[C@@H]5CC(C)(C)CC[C@]5(C(=O)NCc5ccccc5)CC[C@@]4(C)[C@]3(C)CC[C@H]2C(C)(C)[C@H]1OC(C)=O |  | > 10 | 
14 | CC1(C)CC[C@]2(C(=O)OCCO)CC[C@]3(C)C(=CC[C@@H]4[C@@]5(C)C[C@@H](O)[C@H](O)C(C)(C)[C@@H]5CC[C@]43C)[C@@H]2C1 | > 100 | > 100 | 
15 | CC1(C)CC[C@]2(C(N)=O)CC[C@]3(C)C(=CC[C@@H]4[C@@]5(C)C[C@@H](O)[C@H](O)C(C)(C)[C@@H]5CC[C@]43C)[C@@H]2C1 | 18.1 | > 20 | IC50 [2]: 34.1 µM
16 | CC1(C)CC[C@]2(C(=O)O)CC[C@]3(C)C(=CC[C@@H]4[C@@]5(C)C[C@@H](OC(=O)CCl)[C@H](OC(=O)CCl)C(C)(C)[C@@H]5CC[C@]43C)[C@@H]2C1 |  | 13.1 | Kiuc [1]: 19.8 µM; IC50 [3]: 15.1 µM

Row | SMILES | Ki ([2]; read-out: Ki) [µM] | Ki ([3]; read-out: Ki) [µM] | further results
17 | CC1(C)CC[C@]2(C(=O)OCc3cccc(Cl)c3)CC[C@]3(C)C(=CC[C@@H]4[C@@]5(C)C[C@@H](O)[C@H](O)C(C)(C)[C@@H]5CC[C@]43C)[C@@H]2C1 | > 10 | > 10 | 
18 | CC(=O)O[C@H]1C[C@]2(C)[C@H]3CC=C4[C@@H]5CC(C)(C)CC[C@]5(C(=O)O)CC[C@@]4(C)[C@]3(C)CC[C@H]2C(C)(C)[C@H]1OC(C)=O | > 20 | > 20 | 
19 | C#CCNC(=O)[C@]12CCC(C)(C)C[C@H]1C1=CC[C@@H]3[C@@]4(C)C[C@@H](O)[C@H](O)C(C)(C)[C@@H]4CC[C@@]3(C)[C@]1(C)CC2 | > 20 | > 20 | 
20 | CC1(C)CC[C@]2(C(=O)OCCCCBr)CC[C@]3(C)C(=CC[C@@H]4[C@@]5(C)C[C@@H](O)[C@H](O)C(C)(C)[C@@H]5CC[C@]43C)[C@@H]2C1 | > 10 | > 10 | 
21 | CC(=O)O[C@@H]1C[C@]2(C)[C@H]3CC=C4[C@@H]5CC(C)(C)CC[C@]5(C(N)=O)CC[C@@]4(C)[C@]3(C)CC[C@H]2C(C)(C)[C@H]1OC(C)=O | > 20 | > 20 | 
22 | CC1(C)CC[C@]2(C(=O)OCc3ccccc3)CC[C@]3(C)C(=CC[C@@H]4[C@@]5(C)C[C@@H](O)[C@H](O)C(C)(C)[C@@H]5CC[C@]43C)[C@@H]2C1 [BENZYL MASLINATE] | > 14 | > 14 | 
23 | C#CCNC(=O)[C@]12CCC(C)(C)C[C@H]1C1=CC[C@@H]3[C@@]4(C)C[C@@H](OC(C)=O)[C@H](OC(C)=O)C(C)(C)[C@@H]4CC[C@@]3(C)[C@]1(C)CC2 | > 14 | 8.14 | IC50 [3]: 15.1 µM
24 | CCCCCCCCCCCCOC(=O)[C@]12CCC(C)(C)C[C@H]1C1=CC[C@@H]3[C@@]4(C)C[C@@H](O)[C@H](O)C(C)(C)[C@@H]4CC[C@@]3(C)[C@]1(C)CC2 |  |  | Ki [2]: ND(Insoluble); Ki [3]: ND(Insoluble)
25 | CCCNC(=O)[C@]12CCC(C)(C)C[C@H]1C1=CC[C@@H]3[C@@]4(C)C[C@@H](OC(C)=O)[C@H](OC(C)=O)C(C)(C)[C@@H]4CC[C@@]3(C)[C@]1(C)CC2 | > 6 | > 6 | 
26 | COC(=O)[C@]12CCC(C)(C)C[C@H]1C1=CC[C@@H]3[C@@]4(C)C[C@@H](OS(N)(=O)=O)[C@H](O)C(C)(C)[C@@H]4CC[C@@]3(C)[C@]1(C)CC2 | > 40 | > 40 | 
27 | CC1(C)CC[C@]2(C(=O)NCc3ccccc3)CC[C@]3(C)C(=CC[C@@H]4[C@@]5(C)C[C@@H](O)[C@H](O)C(C)(C)[C@@H]5CC[C@]43C)[C@@H]2C1 |  | > 10 | 
28 | CC(=O)O[C@@H]1C[C@]2(C)[C@H]3CC=C4[C@@H]5CC(C)(C)CC[C@]5(C(=O)NCc5ccccc5)CC[C@@]4(C)[C@]3(C)CC[C@H]2C(C)(C)[C@H]1OC(C)=O |  | 16.2 | Kiuc [1]: 39.4 µM; IC50 [3]: 29.4 µM
29 | CC1(C)CC[C@]2(C(=O)OCc3ccc(Cl)cc3)CC[C@]3(C)C(=CC[C@@H]4[C@@]5(C)C[C@@H](O)[C@H](O)C(C)(C)[C@@H]5CC[C@]43C)[C@@H]2C1 | > 30 | > 30 | 
30 | CC1(C)CC[C@]2(C(=O)O)CC[C@]3(C)C(=CC[C@@H]4[C@@]5(C)C[C@H](OC(=O)CCl)[C@H](OC(=O)CCl)C(C)(C)[C@@H]5CC[C@]43C)[C@@H]2C1 |  | 6.85 | Kiuc [1]: 9.36 µM; IC50 [3]: 6.6 µM
31 | C=CCNC(=O)[C@]12CCC(C)(C)C[C@H]1C1=CC[C@@H]3[C@@]4(C)C[C@@H](O)[C@H](O)C(C)(C)[C@@H]4CC[C@@]3(C)[C@]1(C)CC2 | > 20 | > 20 | 
